The target in experiment [1] is T1, Butyrophilin subfamily 3 member A1 (Homo sapiens, UniProt O00481). Nature of the experiment: Binding affinity to butyrophilin 3A1 in human Vgamma9/Vdelta2 T-cells assessed as activation of Vgamma9/Vdelta2 T-cell-mediated lysis of human T24 cells preincubated for 4 hrs followed by compound washout measured after 18 hrs. The gist of the method:
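T24 urinary bladder carcinoma cells (target) pulsed 4 h with 10 nM prodrug, medium, or 10 μM zoledronate. They were then cocultured 18 h with in vitro expanded Vγ9/Vδ2 T cells (effector) across target/effector ratios. Specific killing was scored by amine-reactive dead cell marker staining. Summary is at 1:10 target/effector, mean ± SD, n = 2, with one-way ANOVA.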
Target sequence in this assay (O00481 30-513 limits assumed): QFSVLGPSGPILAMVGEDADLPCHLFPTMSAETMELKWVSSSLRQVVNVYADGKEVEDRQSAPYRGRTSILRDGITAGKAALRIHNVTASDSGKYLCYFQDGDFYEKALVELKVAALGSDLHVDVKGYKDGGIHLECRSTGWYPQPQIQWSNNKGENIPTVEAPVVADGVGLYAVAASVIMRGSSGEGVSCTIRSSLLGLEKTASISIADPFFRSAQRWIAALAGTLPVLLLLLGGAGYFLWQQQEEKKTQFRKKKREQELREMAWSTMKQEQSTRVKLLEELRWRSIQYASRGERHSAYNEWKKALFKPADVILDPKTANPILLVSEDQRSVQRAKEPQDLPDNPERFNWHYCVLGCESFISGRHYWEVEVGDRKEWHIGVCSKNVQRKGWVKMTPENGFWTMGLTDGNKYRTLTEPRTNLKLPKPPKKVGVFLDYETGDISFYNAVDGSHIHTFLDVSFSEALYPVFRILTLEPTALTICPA

Experiment [2] concerns the target T1, Butyrophilin subfamily 3 member A1. The experiment in a line: Binding affinity to butyrophilin 3A1 in human Vgamma9/Vdelta2 T-cells assessed as activation of Vgamma9/Vdelta2 T-cells by measuring levels of CD69 and CD25 at 0.1 uM after 18 hrs relative to control. The gist of the method:
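Healthy-donor PBMC incubated 18 h with medium or titrated compound (up to 100 μM). TCR Vγ9+/Vδ2+ cells were gated and scored by flow cytometry for surface CD69 and CD25 upregulation versus medium control. EC50 was taken from titration curves, n = 4–5 donors.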
Target sequence in this assay (O00481 30-513 limits assumed): as above

Experiment [3] has the same target. Nature of the experiment: Ratio of ED50 for binding affinity to butyrophilin 3A1 in human Vgamma9/Vdelta2 T-cells for Vgamma9/Vdelta2 T-cell-mediated lysis of human T24 cells to EC50 for binding affinity to butyrophilin 3A1 for activation of Vgamma9/Vdelta2 T-cells.
Target sequence in this assay (O00481 30-513 limits assumed): as above
The target is the same in experiment [4]. The experiment in a line: Binding affinity to butyrophilin 3A1 in human Vgamma9/Vdelta2 T-cells assessed as activation of Vgamma9/Vdelta2 T-cells by upregulation of CD69 and CD25 after 18 hrs. In short, it runs like this: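 Healthy-donor PBMC incubated 18 h with medium or titrated compound (up to 100 μM). TCR Vγ9+/Vδ2+ cells were gated and scored by flow cytometry for surface CD69 and CD25 upregulation versus medium control.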

The species entered for another experiment is Homo sapiens. The experiment in a line: Upregulation of CD69/CD25 levels in human CD8-positive T cells expressing alpha-beta TCR. Format: functional, cell-based. The gist of the method:
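Healthy-donor human PBMC incubated 18 h with medium or compound (range up to 100 μM). CD3+ CD8+ αβ T cells were gated and analysed by flow cytometry for cell-surface CD69 and CD25 upregulation.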

The target in experiment [5] is T1, Butyrophilin subfamily 3 member A1. Nature of the experiment: Potency index, ratio of zoledronate EC50 to test compound EC50 for binding affinity to butyrophilin 3A1 in human Vgamma9/Vdelta2 T-cells assessed as activation of Vgamma9/Vdelta2 T-cells by upregulation of CD69 and CD25.
Target sequence in this assay (O00481 30-513 limits assumed): as above
Experiment [6] has the same target. Nature of the experiment: Binding affinity to butyrophilin 3A1 in human Vgamma9/Vdelta2 T-cells assessed as activation of Vgamma9/Vdelta2 T-cells by measuring levels of CD69 and CD25 at 10 uM after 18 hrs relative to control. In short, it runs like this:
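Human PBMC from healthy donors incubated 18 h with medium or compound (titrations up to 100 μM). Vγ9/Vδ2 T cells gated by TCR Vγ9 and Vδ2 expression. Surface CD69 and CD25 upregulation measured by flow staining and compared with medium control. n = 4–5 donors.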
Target sequence in this assay (O00481 30-513 limits assumed): as above

The source made the active and inactive calls. The calls are words filed in the database; no cut-off is given here.

Results on seven compounds are retold here after ChEMBL document CHEMBL4118107, “Synthesis and Biological Evaluation of ( E)-4-Hydroxy-3-methylbut-2-enyl Phosphate (HMBP) Aryloxy Triester Phosphoramidate Prodrugs as Activators of Vγ9/Vδ2 T-Cell Immune Responses” (J Med Chem, 2018).

`C/C(=C\COP(=O)(N[C@@H](C)C(=O)OCc1ccccc1)Oc1ccccc1)CO[Si](C)(C)C(C)(C)C` (some centres not stated): the ED50 in experiment [1] turned out to be 8510 nM. Moreover, in experiment [2], the Activity amounted to 50.6%. Moreover, in experiment [3], the Ratio was found to be 12900. Besides, the EC50 in experiment [4] came to 0.45 nM. In the experiment listed under Homo sapiens, the result was inactive. In experiment [5], the Ratio EC50 was found to be 1080.
Consider `C/C(=C\COP(=O)(N[C@@H](C)C(=O)OC(C)C)Oc1ccccc1)CO[Si](C)(C)C(C)(C)C` (some centres not stated), for which, in experiment [1], the ED50 amounted to 83200 nM. Also, in experiment [2], the Activity was 31%. Besides, the Ratio in experiment [3] was 7830. In experiment [4], the EC50 is 10.6 nM. Further, in the experiment listed under Homo sapiens, the outcome was inactive.
For the compound `C/C(=C\COP(=O)(O)OP(=O)(O)O)CO`, in experiment [1], the ED50 is > 100000 nM. Moreover, the result in the experiment listed under Homo sapiens was inactive.
For the compound `C/C(=C\COP(=O)(N[C@@H](C)C(=O)OC(C)(C)C)Oc1ccccc1)CO[Si](C)(C)C(C)(C)C` (some centres not stated), in experiment [1], the ED50 is > 100000 nM. Moreover, the Activity in experiment [2] is 29.9%. In addition, the concentration giving a half-maximal response (EC50) in experiment [4] turned out to be 8.92 nM. Besides, the result in the experiment filed under Homo sapiens was inactive.
On to `O=P(O)(O)C(O)(Cn1ccnc1)P(=O)(O)O` [ZOLEDRONIC ACID], for which the ED50 in experiment [1] is > 100000 nM. Also, the EC50 in experiment [4] was 487 nM. Also, in the experiment listed under Homo sapiens, the result was inactive. Further, the Activity in experiment [6] was determined as 39.2%.
For the compound `C/C(=C\CO)CO[Si](C)(C)C(C)(C)C`, in experiment [4], the outcome was inactive.
Regarding `COC(=O)[C@H](C)NP(=O)(OC/C=C(\C)CO[Si](C)(C)C(C)(C)C)Oc1ccccc1` (some centres not stated), the ED50 in experiment [1] came to 29500 nM. Further, in experiment [2], the Activity came out at 39%. In addition, in experiment [3], the Ratio amounted to 21400. Besides, in experiment [4], the EC50 is 1.38 nM. Also, the outcome in the experiment listed under Homo sapiens was inactive.
